# ChEMBL document CHEMBL1122950, “Structure-activity relationships of C-terminal tri- and tetrapeptide fragments that inhibit gastrin activity” (J Med Chem, 1985)
# The source made the active and inactive calls. No cut-off for these calls is given here. Where a SMILES comes first, the peptide text is derived from it.
# Species: Rattus norvegicus
# Assay: Inhibition of gastrin stimulated acid secretion in the in situ perfused rat stomach; Inactive
# Type: functional, organism-based
# Method in brief: (§1)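 In situ perfused stomach (Ghosh and Schild method) in urethane-anesthetized rats, with urethane given ip, or im and ip for some analogues. Acid secretion was stimulated by gastrin and test peptides were given in vivo. Antagonism is expressed as ED50 in μM/kg.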
row,Compound,ED50
1,"CC(C)C[C@H](NC(=O)[C@H](Cc1c[nH]c2ccccc12)NC(=O)OC(C)(C)C)C(=O)N[C@@H](CC(=O)OCc1ccccc1)C(N)=O (HELM PEPTIDE1{[CC(C)(C)OC(=O)[*:2]].W.L.D.[am]}|CHEM1{[c1ccc(CO[*:1])cc1]}$PEPTIDE1,CHEM1,4:R3-1:R1$$$V2.0)",inactive
2,"CSCC[C@H](NC(=O)[C@H](Cc1c[nH]c2ccccc12)NC(=O)OC(C)(C)C)C(=O)N[C@@H](CC(=O)OCc1ccccc1)C(N)=O (HELM PEPTIDE1{[CC(C)(C)OC(=O)[*:2]].W.M.D.[am]}|CHEM1{[c1ccc(CO[*:1])cc1]}$PEPTIDE1,CHEM1,4:R3-1:R1$$$V2.0)",inactive

# Biological target: T1, Gastrin/cholecystokinin type B receptor (Rattus norvegicus) (UniProt P30553)
# T1 sequence (whole entry): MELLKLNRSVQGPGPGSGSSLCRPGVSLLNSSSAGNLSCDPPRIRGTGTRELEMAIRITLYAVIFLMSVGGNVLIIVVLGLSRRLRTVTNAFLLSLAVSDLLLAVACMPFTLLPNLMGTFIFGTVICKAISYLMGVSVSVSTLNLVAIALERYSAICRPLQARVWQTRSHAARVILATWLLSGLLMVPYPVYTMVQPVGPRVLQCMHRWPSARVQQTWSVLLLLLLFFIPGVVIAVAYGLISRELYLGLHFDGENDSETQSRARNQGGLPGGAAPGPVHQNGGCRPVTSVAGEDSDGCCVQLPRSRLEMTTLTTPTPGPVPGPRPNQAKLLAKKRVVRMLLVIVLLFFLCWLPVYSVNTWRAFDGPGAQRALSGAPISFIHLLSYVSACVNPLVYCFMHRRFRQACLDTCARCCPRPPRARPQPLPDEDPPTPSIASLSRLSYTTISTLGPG
# Assay: Inhibition of gastrin stimulated acid secretion in in situ perfused rat stomach
# Type: functional, tissue-based
# Method in brief: as §1
row,ED50 [µmol/kg],Compound
1,15,CC(C)CC(NC(=O)[C@H](Cc1c[nH]c2ccccc12)NC(=O)OC(C)(C)C)C(=O)N[C@@H](CC(=O)O)C(N)=O (stereo not given in full)
2,17,CC(C)C[C@H](NC(=O)[C@H](Cc1c[nH]c2ccccc12)NC(=O)OC(C)(C)C)C(=O)N[C@H](CC(=O)O)C(N)=O
3,350,CCCN(CCC)C(=O)C(CCC(=O)O)NC(=O)c1ccccc1 (stereo not given)
4,170,O=C(N[C@@H](Cc1c[nH]c2ccccc12)C(=O)O)c1ccc(Cl)cc1
5,8,CSCC[C@H](NC(=O)[C@H](Cc1c[nH]c2ccccc12)NC(=O)CNC(=O)OC(C)(C)C)C(=O)N[C@@H](CC(=O)O)C(N)=O (HELM PEPTIDE1{[CC(C)(C)OC(=O)[*:2]].G.W.M.D.[am]}$$$$V2.0)
6,30,C[C@H](NC(=O)[C@H](Cc1c[nH]c2ccccc12)NC(=O)OC(C)(C)C)C(=O)N[C@@H](CC(=O)O)C(N)=O (HELM PEPTIDE1{[CC(C)(C)OC(=O)[*:2]].W.A.D.[am]}$$$$V2.0)
7,26.5,CC(C)(C)OC(=O)N[C@@H](Cc1c[nH]c2ccccc12)C(=O)N[C@@H](Cc1ccccc1)C(=O)N[C@@H](CC(=O)O)C(N)=O (HELM PEPTIDE1{[CC(C)(C)OC(=O)[*:2]].W.F.D.[am]}$$$$V2.0)
8,60,CC(C)(C)OC(=O)N[C@@H](Cc1c[nH]c2ccccc12)C(=O)NCC(=O)N[C@@H](CC(=O)O)C(N)=O (HELM PEPTIDE1{[CC(C)(C)OC(=O)[*:2]].W.G.D.[am]}$$$$V2.0)
9,25,CC[C@H](C)[C@H](NC(=O)[C@H](Cc1c[nH]c2ccccc12)NC(=O)OC(C)(C)C)C(=O)N[C@@H](CC(=O)O)C(N)=O (HELM PEPTIDE1{[CC(C)(C)OC(=O)[*:2]].W.I.D.[am]}$$$$V2.0)
10,150,CC(C)C[C@H](NC(=O)[C@H](Cc1c[nH]c2ccccc12)NC(=O)OC(C)(C)C)C(=O)N[C@@H](C)C(N)=O (HELM PEPTIDE1{[CC(C)(C)OC(=O)[*:2]].W.L.A.[am]}$$$$V2.0)
11,10,CC(C)C[C@H](NC(=O)[C@H](Cc1c[nH]c2ccccc12)NC(=O)OC(C)(C)C)C(=O)N[C@@H](CC(=O)O)C(=O)N(C)C (HELM PEPTIDE1{[CC(C)(C)OC(=O)[*:2]].W.L.D.[CN(C)[*:1]]}$$$$V2.0)
12,27.3,CC(C)C[C@H](NC(=O)[C@H](Cc1c[nH]c2ccccc12)NC(=O)OC(C)(C)C)C(=O)N[C@@H](CC(=O)O)C(=O)O (HELM PEPTIDE1{[CC(C)(C)OC(=O)[*:2]].W.L.D}$$$$V2.0)
13,11,CC(C)C[C@H](NC(=O)[C@H](Cc1c[nH]c2ccccc12)NC(=O)OC(C)(C)C)C(=O)N[C@@H](CCC(=O)O)C(N)=O (HELM PEPTIDE1{[CC(C)(C)OC(=O)[*:2]].W.L.E.[am]}$$$$V2.0)
14,19,CC(C)C[C@H](NC(=O)[C@H](Cc1c[nH]c2ccccc12)NC(=O)OC(C)(C)C)C(=O)N[C@@H](CC(N)=O)C(=O)O (HELM PEPTIDE1{[CC(C)(C)OC(=O)[*:2]].W.L.N}$$$$V2.0)
15,14,CSCC[C@H](NC(=O)[C@H](Cc1c[nH]c2ccccc12)NC(=O)OC(C)(C)C)C(=O)N[C@@H](CC(=O)O)C(N)=O (HELM PEPTIDE1{[CC(C)(C)OC(=O)[*:2]].W.M.D.[am]}$$$$V2.0)
16,15,CC(C)(C)OC(=O)N[C@@H](Cc1c[nH]c2ccccc12)C(=O)N1CCC[C@H]1C(=O)N[C@@H](CC(=O)O)C(N)=O (HELM PEPTIDE1{[CC(C)(C)OC(=O)[*:2]].W.P.D.[am]}$$$$V2.0)
17,14,CCCC[C@H](NC(=O)[C@H](Cc1c[nH]c2ccccc12)NC(=O)OC(C)(C)C)C(=O)N[C@@H](CC(=O)O)C(N)=O (HELM PEPTIDE1{[CC(C)(C)OC(=O)[*:2]].W.[Nle].D.[am]}$$$$V2.0)
18,38,CC(C)C[C@H](NC(=O)[C@H](Cc1c[nH]c2ccccc12)NC(=O)OCc1ccccc1)C(=O)N[C@@H](CC(=O)O)C(N)=O (HELM PEPTIDE1{[O=C(OCc1ccccc1)[*:2]].W.L.D.[am]}$$$$V2.0)
